According to ChEMBL document CHEMBL1126727, “Synthesis and anticonvulsant activity of enaminones. 2. Further structure-activity correlations” (J Med Chem, 1993):

Assays:
Rattus norvegicus [1] = experiment: Intraperitoneal (ip) toxicity tested in rats is the number of animals displaying neurotoxicity / number of animals tested (8) after 0.25 hr at 100 mg / kg; type: organism-based; set-up: dose 100 mg / kg; settings: in vivo
Procedure, shortened: (§1)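 Special ip screen run by the ADD Program in male Sprague-Dawley rats. Test drug was given ip at 100 mg/kg as a solution or suspension in 0.5% methylcellulose. Neurotoxicity was scored at 0.25, 0.5, 1, 2, 4, 6, 8 and 24 h after dosing. Each result is reported as number of rats showing neurotoxicity over number tested.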

Rattus norvegicus [2] = experiment: Intraperitoneal (ip) toxicity tested in rats is the number of animals displaying neurotoxicity / number of animals tested (8) after 0.50 h at 100 mg / kg; type: organism-based; set-up: dose 100 mg / kg; settings: in vivo, 0.5 h; procedure, shortened: as §1
Rattus norvegicus [3] = experiment: Intraperitoneal (ip) toxicity tested in rats is the number of animals displaying neurotoxicity / number of animals tested (8) after 1 hr at 100 mg / kg; type: organism-based; set-up: dose 100 mg / kg; settings: in vivo; procedure, shortened: as §1
Rattus norvegicus [4] = experiment: Intraperitoneal (ip) toxicity tested in rats is the number of animals displaying neurotoxicity / number of animals tested (8) after 2 h at 100 mg / kg; type: organism-based; set-up: dose 100 mg / kg; settings: in vivo; procedure, shortened: as §1
Rattus norvegicus [5] = experiment: Intraperitoneal (ip) toxicity tested in rats is the number of animals displaying neurotoxicity / number of animals tested (8) after 24 hr at 100 mg / kg; type: organism-based; set-up: dose 100 mg / kg; settings: in vivo; procedure, shortened: as §1
Rattus norvegicus [6] = experiment: Intraperitoneal (ip) toxicity tested in rats is the number of animals displaying neurotoxicity / number of animals tested (8) after 4 h at 100 mg / kg; type: organism-based; set-up: dose 100 mg / kg; settings: in vivo; procedure, shortened: as §1
Rattus norvegicus [7] = experiment: Intraperitoneal (ip) toxicity tested in rats is the number of animals displaying neurotoxicity / number of animals tested (8) after 6 hr at 100 mg / kg; type: organism-based; set-up: dose 100 mg / kg; settings: in vivo; procedure, shortened: as §1
[8] = Protective index expressed as TD50 / ED50; type: functional
Mus musculus [9] = experiment: Toxicity observed in mice at >750 mg/kg ip; No Toxicity; settings: in vivo
Mus musculus [10] = experiment: Effective dose administered intraperitoneally in mice at 15 minutes in maximal-electroshock (MES) test; settings: ip, 0.25 h
Rattus norvegicus [11] = experiment: Anticonvulsant activity reported as duration in amygdala kindled rats at 500 mg/kg (Behavioral seizure); type: functional
Rattus norvegicus [12] = experiment: Anticonvulsant activity reported as duration in amygdala kindled rats at 500 mg/kg (Forelimb clonus); type: functional
Rattus norvegicus [13] = experiment: Anticonvulsant activity reported as duration in amygdala kindled rats at 500 mg/kg (after discharge); type: functional
Rattus norvegicus [14] = experiment: Anticonvulsant activity reported as amygdala duration in amygdala kindled rats at 500 mg/kg (after discharge); type: functional
Rattus norvegicus [15] = experiment: Anticonvulsant activity tested at seizure stage in amygdala kindled rats at 500 mg/kg; type: functional
Rattus norvegicus [16] = experiment: Anticonvulsant activity reported as cortex latency in amygdala kindled rats at 500 mg/kg (after discharge); type: functional
Rattus norvegicus [17] = experiment: Anticonvulsant activity reported as latency in amygdala kindled rats at 500 mg/kg (Behavioral seizure); type: functional
Rattus norvegicus [18] = experiment: Anticonvulsant activity reported as latency in amygdala kindled rats at 500 mg/kg (Forelimb clonus); type: functional
[19] = (§2) Protective index (TD50 / MES ED50); type: functional
[20] = Toxic dose was determined after intraperitoneal administration; type: toxicity, organism-based; settings: rat, in vivo, ip
Procedure, shortened: (§3)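 Rats were dosed intraperitoneally, with compound given as a solution or a suspension in 0.5% methylcellulose. Neurotoxicity was scored 2.0 h after dosing in 8 animals per dose level (110–440 mg/kg). TD50 in mg/kg ip was derived from the dose–response, with a range given in parentheses.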

Rattus norvegicus [21] = organism: Rattus norvegicus; experiment: Number of animals protected from electroshock seizure / number of animals tested (8) after 0.50 hour at 1.0 mg / kg in maximal electroshock seizures (MES); type: functional
Procedure, shortened: (§4)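 For the intraperitoneal rat screen, compound was given as a solution or a suspension in 0.5% methylcellulose. Protection against maximal electroshock seizures was tested at 0.25 h or 0.50 h after dosing, in 8 animals per dose. Results are expressed as animals protected over animals tested, and ED50 in mg/kg ip, with a range, was derived from these counts.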

Rattus norvegicus [22] = organism: Rattus norvegicus; experiment: Number of animals protected from electroshock seizure / number of animals tested (8) after 0.50 hour at 2.0 mg / kg in maximal electroshock seizures (MES); type: functional; procedure, shortened: as §4
Rattus norvegicus [23] = organism: Rattus norvegicus; experiment: Number of animals protected from electroshock seizure / number of animals tested (8) after 0.50 hour at 3.0 mg / kg in maximal electroshock seizures (MES); type: functional; procedure, shortened: as §4
Rattus norvegicus [24] = organism: Rattus norvegicus; experiment: Number of animals protected from electroshock seizure / number of animals tested (8) after 0.50 hour at 3.5 mg / kg in maximal electroshock seizures (MES); type: functional; procedure, shortened: as §4
Rattus norvegicus [25] = organism: Rattus norvegicus; experiment: Number of animals protected from electroshock seizure / number of animals tested (8) after 0.50 hour at 4.0 mg / kg in maximal electroshock seizures (MES); type: functional; procedure, shortened: as §4
Rattus norvegicus [26] = organism: Rattus norvegicus; experiment: Number of animals exhibiting neurotoxicity / number of animals tested (2) after 0.25-24 h at 64 mg / kg
Rattus norvegicus [27] = organism: Rattus norvegicus; experiment: Number of animals exhibiting neurotoxicity / number of animals tested (2) after 0.25-24 hr at 8 mg / kg
Rattus norvegicus [28] = organism: Rattus norvegicus; experiment: Number of animals exhibiting neurotoxicity / number of animals tested (2) after 0.25-24 hr at 16 mg / kg
Rattus norvegicus [29] = organism: Rattus norvegicus; experiment: Number of animals exhibiting neurotoxicity / number of animals tested (2) after 0.25-24 hr at 32 mg / kg
[30] = Protective index expressed as TD50 / ED50; No toxicity; type: functional
Rattus norvegicus [31] = experiment: Toxicity observed in rats at >500 mg/kg po; settings: in vivo
Rattus norvegicus [32] = experiment: Anticonvulsant activity reported as duration in amygdala kindled rats at 350 mg/kg (after discharge); type: functional
Rattus norvegicus [33] = experiment: Intraperitoneal (ip) toxicity tested in rats is the number of animals displaying neurotoxicity / number of animals tested (8) after 24 hr at 100 mg / kg (Two testing animals died); type: organism-based; set-up: dose 100 mg / kg; settings: in vivo; procedure, shortened: as §1
Rattus norvegicus [34] = experiment: Intraperitoneal (ip) toxicity tested in rats is the number of animals displaying neurotoxicity / number of animals tested (8) after 8 hr at 100 mg / kg; type: organism-based; set-up: dose 100 mg / kg; settings: in vivo; procedure, shortened: as §1
Rattus norvegicus [35] = experiment: Anticonvulsant activity reported as amygdala duration in amygdala kindled rats at 350 mg/kg (after discharge); type: functional
Rattus norvegicus [36] = experiment: Anticonvulsant activity reported as duration in amygdala kindled rats at 350 mg/kg (Behavioral seizure); type: functional
Rattus norvegicus [37] = experiment: Anticonvulsant activity reported as duration in amygdala kindled rats at 350 mg/kg (Forelimb clonus); type: functional
Rattus norvegicus [38] = experiment: Anticonvulsant activity tested at seizure stage in amygdala kindled rats at 350 mg/kg; type: functional
Rattus norvegicus [39] = experiment: Anticonvulsant activity reported as cortex latency in amygdala kindled rats at 350 mg/kg (after discharge); type: functional
Rattus norvegicus [40] = experiment: Anticonvulsant activity reported as latency in amygdala kindled rats at 350 mg/kg (Behavioral seizure); type: functional
Rattus norvegicus [41] = experiment: Anticonvulsant activity reported as latency in amygdala kindled rats at 350 mg/kg (Forelimb clonus); type: functional
Rattus norvegicus [42] = organism: Rattus norvegicus; experiment: Number of animals protected from electroshock seizure / number of animals tested (8) after 0.25 hour at 3.6 mg / kg in maximal electroshock seizures (MES); type: functional; procedure, shortened: as §4
Rattus norvegicus [43] = organism: Rattus norvegicus; experiment: Number of animals protected from electroshock seizure / number of animals tested (8) after 0.25 hour at 4.5 mg / kg in maximal electroshock seizures (MES); type: functional; procedure, shortened: as §4
Rattus norvegicus [44] = organism: Rattus norvegicus; experiment: Number of animals protected from electroshock seizure / number of animals tested (8) after 0.25 hour at 7.0 mg / kg in maximal electroshock seizures (MES); type: functional; procedure, shortened: as §4
Rattus norvegicus [45] = organism: Rattus norvegicus; experiment: as §2; type: functional
Rattus norvegicus [46] = organism: Rattus norvegicus; experiment: Number of animals exhibiting neurotoxicity / number of animals tested (8) after 2.0 hr at 110 mg / kg; type: functional; procedure, shortened: as §3
Rattus norvegicus [47] = organism: Rattus norvegicus; experiment: Number of animals exhibiting neurotoxicity / number of animals tested (8) after 2.0 hr at 180 mg / kg; type: functional; procedure, shortened: as §3
Rattus norvegicus [48] = organism: Rattus norvegicus; experiment: Number of animals exhibiting neurotoxicity / number of animals tested (8) after 2.0 hr at 220 mg / kg; type: functional; procedure, shortened: as §3
Rattus norvegicus [49] = organism: Rattus norvegicus; experiment: Number of animals exhibiting neurotoxicity / number of animals tested (8) after 2.0 hr at 440 mg / kg; type: functional; procedure, shortened: as §3
Rattus norvegicus [50] = organism: Rattus norvegicus; experiment: Number of animals protected from electroshock seizure / number of animals tested (8) after 0.25 hour at 1.2 mg / kg in maximal electroshock seizures (MES); type: functional; procedure, shortened: as §4

CCc1ccc(NC2=CC(=O)C(C(=O)OC)C(C)C2)cc1 (stereo not given)
Toxicity (Rattus norvegicus [1]): 1
Toxicity (Rattus norvegicus [2]): 5
Toxicity (Rattus norvegicus [3]): 0
Toxicity (Rattus norvegicus [4]): 0
Toxicity (Rattus norvegicus [5]): 0
Toxicity (Rattus norvegicus [6]): 0
Toxicity (Rattus norvegicus [7]): 0
PI [8]: > 6.6
Toxicity (Mus musculus [9]): No Toxicity
ED50 (Mus musculus [10]): 114 mg/kg

COC(=O)C1C(=O)C=C(NCc2ccccc2)CC1C (stereo not given)
Duration (Rattus norvegicus [11]): 79.5 s
Duration (Rattus norvegicus [12]): 44.2 s
Duration (Rattus norvegicus [13]): 78.9 s
Duration (Rattus norvegicus [14]): 73.9 s
Seizure stage (Rattus norvegicus [15]): 5
Latency (Rattus norvegicus [16]): 2.8 s
Latency (Rattus norvegicus [17]): 2.1 s
Latency (Rattus norvegicus [18]): 9.3 s

COC(=O)C1C(=O)C=C(Nc2ccc(C(F)(F)F)cc2)CC1C (stereo not given)
PI [19]: > 21.7
TD50 [20]: > 64 mg/kg
No. of animals (Rattus norvegicus [21]): 0
No. of animals (Rattus norvegicus [22]): 3
No. of animals (Rattus norvegicus [23]): 3
No. of animals (Rattus norvegicus [24]): 4
No. of animals (Rattus norvegicus [25]): 7
No. of animals (Rattus norvegicus [26]): 0
No. of animals (Rattus norvegicus [27]): 0
No. of animals (Rattus norvegicus [28]): 0
No. of animals (Rattus norvegicus [29]): 0

CC1(C)CC(O)=C/C(=N\c2ccccc2)C1
Toxicity (Rattus norvegicus [1]): 5
Toxicity (Rattus norvegicus [2]): 7
Toxicity (Rattus norvegicus [3]): 6
Toxicity (Rattus norvegicus [4]): 6
Toxicity (Rattus norvegicus [5]): 0
Toxicity (Rattus norvegicus [6]): 3
Toxicity (Rattus norvegicus [7]): 3
PI [30]: > 13.7
Toxicity (Rattus norvegicus [31]): Toxicity observed in mice at >500 mg/kg po
ED50 (Mus musculus [10]): 36.4 mg/kg

COC(=O)C1C(=O)C=C(Nc2ccc(Cl)cc2)CC1C (stereo not given)
Duration (Rattus norvegicus [32]): 79.6 s
Toxicity (Rattus norvegicus [1]): 0
Toxicity (Rattus norvegicus [2]): 3
Toxicity (Rattus norvegicus [3]): 6
Toxicity (Rattus norvegicus [4]): 7
Toxicity (Rattus norvegicus [33]): 2
Toxicity (Rattus norvegicus [6]): 2
Toxicity (Rattus norvegicus [7]): 1
Toxicity (Rattus norvegicus [34]): 0
Duration (Rattus norvegicus [35]): 79.8 s
Duration (Rattus norvegicus [36]): 82.3 s
Duration (Rattus norvegicus [37]): 45.3 s
Seizure stage (Rattus norvegicus [38]): 5
Latency (Rattus norvegicus [39]): 2.7 s
Latency (Rattus norvegicus [40]): 2.1 s
Latency (Rattus norvegicus [41]): 9.2 s

COC(=O)C1C(=O)C=C(Nc2ccc(Br)cc2)CC1C (stereo not given)
TD50 [20]: 270 mg/kg
No. of animals (Rattus norvegicus [42]): 5
No. of animals (Rattus norvegicus [43]): 3
No. of animals (Rattus norvegicus [44]): 7
PI (Rattus norvegicus [45]): 67.4
No. of animals (Rattus norvegicus [46]): 0
No. of animals (Rattus norvegicus [47]): 2
No. of animals (Rattus norvegicus [48]): 4
No. of animals (Rattus norvegicus [49]): 6
No. of animals (Rattus norvegicus [50]): 0
